# Measured values as given in ChEMBL document CHEMBL1157638, “Fluorescent epigenetic small molecule induces expression of the tumor suppressor ras-association domain family 1A and inhibits human prostate xenograft” (J Med Chem, 2010).
# Activity calls are given as the source filed them. The rule behind the calls is not given here.
# Tests used:
# [1] = tested on: DU-145; assay: Growth inhibition of human DU145 cells assessed as cell growth at 1 uM relative to untreated control; type: functional; settings: read-out: Activity
# Method in brief: (§1)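 Run externally at the National Cancer Institute as a 59-cell-line panel screen, with concentrations up to 100 μM. Growth was scored relative to control, where negative growth or total cell kill was possible. Data are in the Supporting Information.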
# [2] = tested on: IGROV-1; assay: Growth inhibition of human IGROV1 cells; type: functional
# [3] = tested on: SF-295; assay: Growth inhibition of human SF295 cells assessed as cell growth at 1 uM relative to untreated control; type: functional; settings: read-out: Activity
# [4] = tested on: EKVX; assay: Growth inhibition of human EKVX cells; type: functional; method in brief: as §1
# [5] = tested on: OVCAR-4; assay: Growth inhibition of human OVCAR4 cells assessed as cell growth at 100 nM relative to untreated control; type: functional; settings: read-out: Activity
# [6] = tested on: MDA-MB-435; assay: Growth inhibition of human MDA-MB-435 cells assessed as cell growth at 1 nM relative to untreated control; type: functional; settings: read-out: Activity
# [7] = tested on: TK-10; assay: Growth inhibition of human TK10 cells assessed as cell growth at 1 uM relative to untreated control; type: functional; settings: read-out: Activity
# [8] = Growth inhibition of human […] cells; type: functional
# [9] = tested on: M14; assay: Growth inhibition of human M14 cells assessed as cell growth at 1 uM relative to untreated control; type: functional; settings: read-out: Activity
# [10] = tested on: OVCAR-8; assay: Growth inhibition of human OVCAR8 cells assessed as cell growth at 10 nM relative to untreated control; type: functional; settings: read-out: Activity
# [11] = tested on: NCI-H226; assay: Growth inhibition of human NCI-H226 cells assessed as cell growth at 10 uM relative to untreated control; type: functional; settings: read-out: Activity
# [12] = tested on: Mus musculus; assay: Toxicity in BALB/c mouse up to 550 mg/kg, po; type: organism-based; parameters: dose 550 mg/kg, route oral; settings: in vivo
# [13] = target: DNA (cytosine-5)-methyltransferase 3A (Homo sapiens) (UniProt Q9Y6K1); assay: Binding affinity to DNMT3a in human PC3 cells cytoplasm at 5 uM after 6 hrs by antibody staining; type: cell-based; settings: PC-3
# Method in brief: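 PC-3 cells were plated overnight on fibronectin/[…]-coated slides and treated with 5 μM compound or DMSO for 1-6 h. Cells were PBS-washed, fixed in 4% formaldehyde, and stained with propidium iodide (nuclei) and anti-DNMT3a or anti-DNMT3b antibody. The compound was excited at 725 nm by multiphoton laser and imaged through a 500-550 nm filter by confocal microscopy.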
# [14] = tested on: MDA-MB-231; assay: Growth inhibition of human MDA-MB-231 cells assessed as cell growth at 100 nM relative to untreated control; type: functional; settings: read-out: Activity
# [15] = tested on: UACC-62; assay: Growth inhibition of human UACC62 cells assessed as cell growth at 10 nM relative to untreated control; type: functional; settings: read-out: Activity
# [16] = tested on: ACHN; assay: Growth inhibition of human ACHN cells assessed as cell growth at 100 nM relative to untreated control; type: functional; settings: read-out: Activity
# [17] = tested on: IGROV-1; assay: Growth inhibition of human IGROV1 cells assessed as cell growth at 1 nM relative to untreated control; type: functional; settings: read-out: Activity
# [18] = Growth inhibition of human […] cells assessed as cell growth at 10 nM relative to untreated control; type: functional; settings: read-out: Activity
# [19] = tested on: NCI-H322M; assay: Growth inhibition of human NCI-H322M cells assessed as cell growth at 1 uM relative to untreated control; type: functional; settings: read-out: Activity
# [20] = tested on: KM12; assay: Growth inhibition of human KM12 cells assessed as cell growth at 100 nM relative to untreated control; type: functional; settings: read-out: Activity
# [21] = tested on: K562; assay: Growth inhibition of human K562 cells assessed as cell growth at 1 uM relative to untreated control; type: functional; settings: read-out: Activity
# [22] = tested on: A549; assay: Growth inhibition of human A549 cells assessed as cell growth at 10 uM relative to untreated control; type: functional; settings: read-out: Activity
# [23] = tested on: LOX IMVI; assay: Growth inhibition of human LOXIMVI cells; type: functional
# [24] = tested on: SF-268; assay: Growth inhibition of human SF268 cells; type: functional
# [25] = tested on: A498; assay: Growth inhibition of human A498 cells; type: functional
# [26] = tested on: HCT-116; assay: Growth inhibition of human HCT116 cells assessed as cell growth at 100 nM relative to untreated control; type: functional; settings: read-out: Activity; method in brief: as §1
# [27] = tested on: MCF7; assay: Growth inhibition of human MCF7 cells assessed as cell growth at 10 uM relative to untreated control; type: functional; settings: read-out: Activity
# [28] = tested on: COLO 205; assay: Growth inhibition of human COLO205 cells assessed as cell growth at 100 nM relative to untreated control; type: functional; settings: read-out: Activity; method in brief: as §1
# [29] = tested on: PC-3; assay: Growth inhibition of human PC3 cells assessed as cell growth at 1 uM relative to untreated control; type: functional; settings: read-out: Activity
# [30] = tested on: COLO 205; assay: Growth inhibition of human COLO205 cells assessed as cell growth at 10 uM relative to untreated control; type: functional; settings: read-out: Activity; method in brief: as §1
# [31] = tested on: PC-3; assay: Cytostatic against human PC3 cells up to 30 uM after 24 hrs by trypan blue exclusion method; type: functional, cell-based
# Method in brief: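 PC-3 cells were seeded in triplicate at 1.5 × 10⁴ cells/well and grown in phenol red-free IMEM with 10% FBS at 37 °C, 5% CO₂. After 24 h they were treated with DMSO or 1, 5, 15, 30 or 60 μM compound for 24 h. Cells were then trypsinized, and live and dead cells were counted by 0.4% trypan blue exclusion on a hemocytometer. Values are mean ± SEM of three independent observations.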
# [32] = tested on: OVCAR-3; assay: Growth inhibition of human OVCAR-3 cells assessed as cell growth at 100 nM relative to untreated control; type: functional; settings: read-out: Activity
# [33] = tested on: OVCAR-4; assay: Growth inhibition of human OVCAR4 cells assessed as cell growth at 1 nM relative to untreated control; type: functional; settings: read-out: Activity
# [34] = tested on: SK-OV-3; assay: Growth inhibition of human SKOV3 cells assessed as cell growth at 10 nM relative to untreated control; type: functional; settings: read-out: Activity
# [35] = tested on: NCI-H322M; assay: Growth inhibition of human NCI-H322M cells assessed as cell growth at 10 nM relative to untreated control; type: functional; settings: read-out: Activity
# [36] = tested on: NCI/ADR-RES; assay: Growth inhibition of human NCI/ADR-RES cells assessed as cell growth at 100 nM relative to untreated control; type: functional; settings: read-out: Activity
# [37] = tested on: CCRF-CEM; assay: Growth inhibition of human CCRF-CEM cells assessed as cell growth at 1 uM relative to untreated control; type: functional; settings: read-out: Activity
# [38] = tested on: MCF7; assay: Growth inhibition of human MCF7 cells; type: functional
# [39] = tested on: SK-OV-3; assay: Growth inhibition of human SKOV3 cells; type: functional
# [40] = tested on: NCI-H23; assay: Growth inhibition of human NCI-H23 cells; type: functional
# [41] = tested on: SK-MEL-2; assay: Growth inhibition of human SK-MEL-2 cells assessed as cell growth at 100 nM relative to untreated control; type: functional; settings: read-out: Activity
# [42] = tested on: A498; assay: Growth inhibition of human A498 cells assessed as cell growth at 100 nM relative to untreated control; type: functional; settings: read-out: Activity
# [43] = read-out: LC50 (the source's name)
# DNA (cytosine-5)-methyltransferase 3A (Homo sapiens), sequence (Q9Y6K1 whole entry, looked up): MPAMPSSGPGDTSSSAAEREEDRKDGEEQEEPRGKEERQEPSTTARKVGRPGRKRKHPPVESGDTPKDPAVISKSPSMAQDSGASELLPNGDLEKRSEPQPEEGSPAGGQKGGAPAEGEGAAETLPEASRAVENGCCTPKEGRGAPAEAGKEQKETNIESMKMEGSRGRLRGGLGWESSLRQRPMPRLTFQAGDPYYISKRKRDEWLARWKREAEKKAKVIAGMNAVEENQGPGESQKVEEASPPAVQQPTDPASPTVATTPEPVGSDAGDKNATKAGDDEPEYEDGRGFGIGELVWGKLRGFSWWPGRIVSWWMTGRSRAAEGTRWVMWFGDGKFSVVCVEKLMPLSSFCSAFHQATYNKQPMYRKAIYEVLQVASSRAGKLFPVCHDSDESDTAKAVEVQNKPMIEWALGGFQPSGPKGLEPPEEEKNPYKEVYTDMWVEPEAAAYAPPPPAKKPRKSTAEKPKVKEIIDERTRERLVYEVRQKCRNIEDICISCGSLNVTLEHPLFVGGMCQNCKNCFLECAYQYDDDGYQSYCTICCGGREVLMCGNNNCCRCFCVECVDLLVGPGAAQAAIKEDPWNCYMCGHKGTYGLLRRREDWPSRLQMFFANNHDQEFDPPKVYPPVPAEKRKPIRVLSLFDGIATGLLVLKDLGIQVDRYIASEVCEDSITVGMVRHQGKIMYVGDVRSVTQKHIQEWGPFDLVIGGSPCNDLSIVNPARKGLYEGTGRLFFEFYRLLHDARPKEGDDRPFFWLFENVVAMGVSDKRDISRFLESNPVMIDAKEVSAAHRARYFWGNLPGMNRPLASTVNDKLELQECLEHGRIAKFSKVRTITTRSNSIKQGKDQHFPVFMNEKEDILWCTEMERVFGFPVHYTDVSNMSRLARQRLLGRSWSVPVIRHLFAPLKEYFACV
compound,measurement,setting,value
COc1ccc2c(c1)[nH]c1c(C)c(OS(=O)(=O)c3cccc4c(N(C)C)cccc34)ccc12,growth at 1 µM,[1],7%
same,GI50,[2],27.6 µM
same,TGI,[2],> 100 µM
same,CC50,[2]; [43],> 100 µM
same,growth at 1 µM,[3],15%
same,GI50,[4],5.44 µM
same,TGI,[4],> 100 µM
same,CC50,[4]; [43],> 100 µM
same,growth at 0.1 µM,[5],87%
same,growth at 0.001 µM,[6],100%
same,growth at 1 µM,[7],48%
same,GI50,[8],2.84 µM
same,TGI,[8],24 µM
same,CC50,[8]; [43],> 100 µM
same,growth at 1 µM,[9],29%
same,growth at 0.01 µM,[10],103%
same,growth at 10 µM,[11],39%
same,Activity,[12],Non-toxic
same,Activity,[13],inactive
same,growth at 0.1 µM,[14],85%
same,growth at 0.01 µM,[15],83%
same,growth at 0.1 µM,[16],97%
same,growth at 0.001 µM,[17],111%
same,growth at 0.01 µM,[18],58%
same,growth at 1 µM,[19],52%
same,growth at 0.1 µM,[20],97%
same,growth at 1 µM,[21],5%
same,growth at 10 µM,[22],12%
same,GI50,[23],48.4 µM
same,TGI,[23],> 100 µM
same,CC50,[23]; [43],> 100 µM
same,GI50,[24],75.1 µM
same,TGI,[24],> 100 µM
same,CC50,[24]; [43],> 100 µM
same,GI50,[25],22.4 µM
same,TGI,[25],60.2 µM
same,CC50,[25]; [43],> 100 µM
same,growth at 0.1 µM,[26],94%
same,growth at 10 µM,[27],8%
same,growth at 0.1 µM,[28],95%
same,growth at 1 µM,[29],18%
same,growth at 10 µM,[30],1%
same,Activity,[31],Active
same,growth at 0.1 µM,[32],97%
same,growth at 0.001 µM,[33],94%
same,growth at 0.01 µM,[34],95%
same,growth at 0.01 µM,[35],94%
same,growth at 0.1 µM,[36],93%
same,growth at 1 µM,[37],1%
same,GI50,[38],2.71 µM
same,TGI,[38],> 100 µM
same,CC50,[38]; [43],> 100 µM
same,GI50,[39],5.47 µM
same,TGI,[39],> 100 µM
same,CC50,[39]; [43],> 100 µM
same,GI50,[40],4.08 µM
same,TGI,[40],> 100 µM
same,CC50,[40]; [43],> 100 µM
same,growth at 0.1 µM,[41],115%
same,growth at 0.1 µM,[42],59%
